Laboratory results published in ChEMBL document CHEMBL3352477 (ACS Med Chem Lett, 2015).
pIC50: −log10 of the molar value.

Columns and labels:
[1] = target: Serine/threonine-protein kinase/endoribonuclease IRE1 (Homo sapiens, UniProt O75460); assay: Inhibition of human IRE1alpha using 5'[6FAM]-GAGUCCGCAGCACUC-[BHQ1]3' substrate by biochemical fluorescence quenching assay
In short: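 RNase activity of autophosphorylated IRE1α, read as cleavage of an XBP1 stem-loop RNA substrate. This format picks up inhibitors acting at either the kinase or the RNase domain.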

[2] = test system: HT-1080; assay: Inhibition of human XBP1 splicing in human HT1080-CMV-XBP1-Luciferase cells assessed as luciferase signal by Promega Bright-Glo luciferase assay; assay type: functional
In short: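 HT1080 cells carried an XBP1–luciferase fusion that is in frame and expressed only from the spliced XBP1 transcript. Thapsigargin induced the UPR and activated IRE1α to drive splicing. The luciferase signal was quantified as the measure of cellular XBP1 splicing.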

[3] = target: Mitogen-activated protein kinase 10 (Homo sapiens, UniProt P53779); assay: Inhibition of human wild type JNK3 using biotinylated ATF2 substrate assessed as phosphorylation at thr53 on ATF2 by fluorescent plate reader
[4] = Inhibition of aurora (unknown origin) assessed as phosphorylation of histone H3; set-up: species or system Homo sapiens

Sequence of Serine/threonine-protein kinase/endoribonuclease IRE1 (O75460 whole entry, the tested form may be a part): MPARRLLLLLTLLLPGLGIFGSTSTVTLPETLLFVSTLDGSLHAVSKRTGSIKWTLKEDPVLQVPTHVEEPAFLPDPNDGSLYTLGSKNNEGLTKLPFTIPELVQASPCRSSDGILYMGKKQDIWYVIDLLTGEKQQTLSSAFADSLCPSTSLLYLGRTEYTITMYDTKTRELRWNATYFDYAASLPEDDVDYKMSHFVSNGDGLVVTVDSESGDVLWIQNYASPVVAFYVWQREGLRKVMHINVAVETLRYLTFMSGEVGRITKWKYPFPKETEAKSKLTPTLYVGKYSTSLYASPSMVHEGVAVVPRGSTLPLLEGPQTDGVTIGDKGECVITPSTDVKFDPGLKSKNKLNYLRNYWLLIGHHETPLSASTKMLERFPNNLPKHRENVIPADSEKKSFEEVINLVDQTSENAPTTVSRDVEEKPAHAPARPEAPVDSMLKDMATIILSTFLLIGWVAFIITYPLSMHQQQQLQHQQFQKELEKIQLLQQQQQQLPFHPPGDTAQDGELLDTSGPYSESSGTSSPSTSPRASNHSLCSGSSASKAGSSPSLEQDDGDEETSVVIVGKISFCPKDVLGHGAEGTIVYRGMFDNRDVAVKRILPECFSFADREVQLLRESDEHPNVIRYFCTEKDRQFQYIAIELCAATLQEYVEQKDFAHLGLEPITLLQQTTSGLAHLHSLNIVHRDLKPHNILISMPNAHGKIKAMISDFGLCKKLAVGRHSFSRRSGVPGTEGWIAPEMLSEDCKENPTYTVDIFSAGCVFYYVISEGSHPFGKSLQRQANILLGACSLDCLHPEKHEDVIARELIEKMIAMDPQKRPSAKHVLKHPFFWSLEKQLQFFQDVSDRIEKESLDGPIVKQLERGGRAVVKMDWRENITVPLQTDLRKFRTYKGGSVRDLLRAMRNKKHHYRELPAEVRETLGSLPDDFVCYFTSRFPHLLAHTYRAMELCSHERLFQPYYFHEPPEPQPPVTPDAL
Sequence of Mitogen-activated protein kinase 10 (P53779 whole entry): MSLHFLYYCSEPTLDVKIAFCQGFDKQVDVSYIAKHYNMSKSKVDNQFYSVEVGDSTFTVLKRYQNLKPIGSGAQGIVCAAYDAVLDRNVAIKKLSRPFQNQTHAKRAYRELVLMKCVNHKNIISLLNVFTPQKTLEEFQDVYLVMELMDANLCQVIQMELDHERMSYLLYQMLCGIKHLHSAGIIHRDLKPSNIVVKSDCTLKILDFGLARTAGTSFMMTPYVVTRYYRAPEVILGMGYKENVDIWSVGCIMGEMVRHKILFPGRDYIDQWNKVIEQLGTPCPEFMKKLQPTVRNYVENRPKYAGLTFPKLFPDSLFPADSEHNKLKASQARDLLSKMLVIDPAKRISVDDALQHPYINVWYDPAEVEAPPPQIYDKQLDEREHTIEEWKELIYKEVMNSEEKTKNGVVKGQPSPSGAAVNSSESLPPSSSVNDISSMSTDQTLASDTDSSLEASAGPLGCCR

SMILES	pIC50 [1]	pIC50 [2]	pIC50 [3]	pIC50 [4]
CN1CCCC(Nc2nccc(-c3cccnc3Oc3ccc(Nc4nc5ccccc5[nH]4)c4ccccc34)n2)C1 (centres undefined)	7.54	6.51	8.26	
N[C@H]1CC[C@@H](Nc2nccc(-c3cccnc3Oc3ccc(Nc4nc5ccccc5[nH]4)c4ccccc34)n2)CC1	7.37	6.47	8.12	
Cc1cc(Nc2nc3ccccc3[nH]2)c2ccccc2c1Oc1ncccc1-c1ccnc(N[C@H]2CCCNC2)n1	8.29	7.89	7.70	
Cc1cc(NS(=O)(=O)c2ccccc2Cl)c2ccccc2c1Oc1ncccc1-c1ccnc(N[C@H]2CC[C@H](N)CC2)n1	7.85	7.38	5.80	
OCCNc1nccc(-c2cccnc2Oc2ccc(Nc3nc4ccccc4[nH]3)c3ccccc23)n1	6.77	6.06	7.92	
Cc1cc(NS(=O)(=O)c2ccccc2C#N)c2ccccc2c1Oc1ncccc1-c1ccnc(N[C@H]2CC[C@H](N)CC2)n1	7.92	7.21	6.40	
CN(C)CCNc1nccc(-c2cccnc2Oc2ccc(Nc3nc4ccccc4[nH]3)c3ccccc23)n1	7.15	6.57	6.46	4.80
Cc1cc(NS(=O)(=O)c2ccccc2)c2ccccc2c1Oc1ncccc1-c1ccnc(N[C@H]2CC[C@H](N)CC2)n1	7.35	6.23	5.66	
c1cnc(Oc2ccc(Nc3nc4ccccc4[nH]3)c3ccccc23)c(-c2ccnc(N[C@H]3CCCNC3)n2)c1	8.01	7.51	7.51	
Cc1cc(Nc2nc3ccccc3[nH]2)c2ccccc2c1Oc1ncccc1-c1ccnc(NCCN(C)C)n1	7.85	6.70	6.15	< 4.30
c1cnc(Oc2ccc(Nc3nc4ccccc4[nH]3)c3ccccc23)c(-c2ccnc(N[C@@H]3CCCNC3)n2)c1	7.29	6.24	7.85	
Cc1cc(Nc2nc3ccccc3o2)c2ccccc2c1Oc1ncccc1-c1ccnc(N[C@H]2CC[C@H](N)CC2)n1	7.85	7.29	8.15	
N[C@H]1CC[C@H](Nc2nccc(-c3cccnc3Oc3ccc(Nc4nc5ccccc5[nH]4)c4ccccc34)n2)CC1	7.96	7.48	8.72	
Cc1cc(Nc2nc3ccccc3[nH]2)c2ccccc2c1Oc1ncccc1-c1ccnc(N[C@H]2CC[C@H](N)CC2)n1	8.19	7.48	8.72	
Cc1ccc2c(NS(=O)(=O)c3ccccc3Cl)cccc2c1Oc1ncccc1-c1ccnc(N[C@H]2CC[C@H](N)CC2)n1	7.66	6.92	6.27	
Cc1ccc2c(NS(=O)(=O)c3ccccc3Cl)cccc2c1Oc1ncccc1-c1ccnc(N[C@H]2CCCNC2)n1	7.89	7.00	5.60	
COc1ccccc1S(=O)(=O)Nc1cc(C)c(Oc2ncccc2-c2ccnc(N[C@H]3CC[C@H](N)CC3)n2)c2ccccc12	7.27	6.36	5.92	
CC(C)CCNc1nccc(-c2cccnc2Oc2ccc(Nc3nc4ccccc4[nH]3)c3ccccc23)n1	< 4.00	4.82	7.49	
N[C@H]1CC[C@H](Nc2nccc(-c3cccnc3Oc3ccc(NS(=O)(=O)c4ccccc4Cl)c4ccccc34)n2)CC1	7.51	6.24	6.40	
